# Key:
# [1] = target: Bromodomain-containing protein 4 (Homo sapiens, UniProt O60885, Y97A); experiment: Displacement of Alexa Fluor 647 labelled I-BET762 from N-terminal His6-tagged human BRD4 BD2 (1 to 477 residues)/BD1 Y97A mutant expressed in Escherichia coli after 1 hr by TR-FRET assay
# [2] = target: Bromodomain-containing protein 4 (Homo sapiens, UniProt O60885, Y390A); experiment: Displacement of Alexa Fluor 647 labelled I-BET762 from N-terminal His6-tagged human BRD4 BD1 (1 to 477 residues)/BD2 Y390A mutant expressed in Escherichia coli after 1 hr by TR-FRET assay
# Blood [3] = experiment: Antiinflammatory activity in human whole blood assessed as reduction in LPS-induced MCP1 production preincubated for 30 mins followed by LPS challenge and measured after overnight incubation by mesoscale assay; assay type: functional, tissue-based
# PBMC [4] = experiment: Antiinflammatory activity in human PBMC assessed as reduction in LPS-induced IL-6 production incubated for 18 to 24 hrs by mesoscale assay; assay type: functional, cell-based
# PBMC [5] = experiment: Antiinflammatory activity in human PBMC assessed as reduction in LPS-induced MCP1 production incubated for 18 to 24 hrs by mesoscale assay; assay type: functional, cell-based
# MV4-11 = experiment: Growth inhibition of human MV4-11 cells incubated for 72 hrs by Cell-titre glo assay; assay type: functional, cell-based; conditions: MV4-11, 72 h
# Blood [6] = experiment: Antiinflammatory activity in human whole blood assessed as reduction in LPS-induced IL-6 production preincubated for 30 mins followed by LPS challenge and measured after overnight incubation by mesoscale assay; assay type: functional, tissue-based
# [7] = target: T1, Bromodomain-containing protein 2 (Homo sapiens, UniProt P25440); experiment: Binding affinity to BRD2 BD2 (unknown origin) by isothermal titration calorimetric method
# [8] = target: T2, Bromodomain-containing protein 3 (Homo sapiens, UniProt Q15059); experiment: Binding affinity to BRD3 BD2 (unknown origin) by isothermal titration calorimetric method
# [9] = target: T2, Bromodomain-containing protein 3; experiment: Binding affinity to BRD3 BD1 (unknown origin) by isothermal titration calorimetric method
# [10] = target: T1, Bromodomain-containing protein 2; experiment: Binding affinity to BRD2 BD1 (unknown origin) by isothermal titration calorimetric method
# [11] = target: Bromodomain testis-specific protein (Homo sapiens, UniProt Q58F21, Y309A); experiment: Displacement of Alexa Fluor 647 labelled I-BET762 from N-terminal His6-tagged human BRDT BD1 (1 to 397 residues)/BD2 Y309A mutant expressed in Escherichia coli after 1 hr by TR-FRET assay
# [12] = target: Bromodomain-containing protein 3 (Homo sapiens, UniProt Q15059, Y348A); experiment: Displacement of Alexa Fluor 647 labelled I-BET762 from N-terminal His6-tagged human BRD3 BD1 (1 to 435 residues)/BD2 Y348A mutant expressed in Escherichia coli after 1 hr by TR-FRET assay
# [13] = target: Bromodomain-containing protein 3 (Homo sapiens, UniProt Q15059, Y73A); experiment: Displacement of Alexa Fluor 647 labelled I-BET762 from N-terminal His6-tagged human BRD3 BD2 (1 to 435 residues)/BD1 Y73A mutant expressed in Escherichia coli after 1 hr by TR-FRET assay
# In short: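 Single-mutant tandem bromodomain constructs (Tyr→Ala in the other domain), N-terminal 6His, expressed in E. coli. Compounds were titrated from 10 mM DMSO stocks. Protein at 10 nM in 50 mM HEPES, 50 mM NaCl, 1 mM CHAPS, pH 7.4 with Alexa Fluor 647–I-BET762 tracer at 50 nM (200 nM for BRDT Y66A). Plates were equilibrated 1 h at rt in the dark, then 1.5 nM Eu-anti-6His was added.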
# [14] = target: Bromodomain testis-specific protein (Homo sapiens, UniProt Q58F21, Y66A); experiment: Displacement of Alexa Fluor 647 labelled I-BET762 from N-terminal His6-tagged human BRDT BD2 (1 to 397 residues)/BD1 Y66A mutant expressed in Escherichia coli after 1 hr by TR-FRET assay
# [15] = target: Bromodomain-containing protein 2 (Homo sapiens, UniProt P25440, Y113A); experiment: Displacement of Alexa Fluor 647 labelled I-BET762 from N-terminal His6-tagged human BRD2 BD2 (1 to 473 residues)/BD1 Y113A mutant expressed in Escherichia coli after 1 hr by TR-FRET assay
# [16] = target: Bromodomain-containing protein 2 (Homo sapiens, UniProt P25440, Y386A); experiment: Displacement of Alexa Fluor 647 labelled I-BET762 from N-terminal His6-tagged human BRD2 BD1 (1 to 473 residues)/BD2 Y386A mutant expressed in Escherichia coli after 1 hr by TR-FRET assay
# Homo sapiens [17] = organism: Homo sapiens; experiment: Selectivity index, difference between pIC50 for N-terminal His6-tagged human BRD3 BD1 (1 to 435 residues)/BD2 Y348A mutant expressed in Escherichia coli to pIC50 for N-terminal His6-tagged human BRD3 BD2 (1 to 435 residues)/BD1 Y73A mutant expressed in Escherichia coli
# Homo sapiens [18] = organism: Homo sapiens; experiment: Selectivity index, difference between pIC50 for N-terminal His6-tagged human BRD2 BD1 (1 to 473 residues)/ BD2 Y386A mutant expressed in Escherichia coli to pIC50 for N-terminal His6-tagged human BRD2 BD2 (1 to 473 residues)/BD1 Y113A mutant expressed in Escherichia coli
# Homo sapiens [19] = organism: Homo sapiens; experiment: Selectivity index, difference between pIC50 for N-terminal His6-tagged human BRDT BD1 (1 to 397 residues)/ BD2 Y309A mutant expressed in Escherichia coli to pIC50 for N-terminal His6-tagged human BRDT BD2 (1 to 397 residues)/BD1 Y66A mutant expressed in Escherichia coli
# [20] = Tmax in CD1 mouse at 10 mg/kg, ip measured up to 12 hrs by reverse-phase LC-MS/MS analysis; assay type: ADME, organism-based; conditions: in vivo
# In short: (§1)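 Three male CD1 mice (30–33 g) given a single ip dose of 10 mg/kg, formulated at 2 mg/mL in 10% Kleptose in saline at pH 5 and dosed at 5 mL/kg. Serial tail-vein blood (ca. 20 µL) was taken up to 12 h, with a terminal cardiac sample at 24 h. Blood was diluted 1:1 with water, extracted by acetonitrile protein precipitation with internal standard, and quantified by reverse-phase LC-MS/MS (positive ion) against standards in control blood. Values are mean of n = 3.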
# [21] = Terminal half life in CD1 mouse at 10 mg/kg, ip measured after 7 to 24 hrs by reverse-phase LC-MS/MS analysis; assay type: ADME, organism-based; conditions: in vivo, read-out: beta t1/2 (converted); in short: as §1
# [22] = AUCinfinity in CD1 mouse at 10 mg/kg, ip measured up to 12 hrs by reverse-phase LC-MS/MS analysis; assay type: ADME, organism-based; design: dose 10 mg/kg, time infinity, route intraperitoneal; conditions: in vivo; in short: as §1
# [23] = Cmax in CD1 mouse at 10 mg/kg, ip measured up to 12 hrs by reverse-phase LC-MS/MS analysis; assay type: ADME, organism-based; design: dose 10 mg/kg, route intraperitoneal; conditions: in vivo; in short: as §1
# [24] = Unbound fraction in CD1 mouse blood at 200 to 1000 ng/ml incubated for 4 hrs by LC-MS/MS-based rapid equilibrium dialysis method; assay type: ADME, tissue-based
# [25] = Elimination half life in CD1 mouse at 10 mg/kg, ip measured up to 7 hrs by reverse-phase LC-MS/MS analysis; assay type: ADME, organism-based; conditions: in vivo, read-out: beta t1/2 (converted); in short: as §1
# Sequence of Bromodomain-containing protein 3 (Homo sapiens, UniProt Q15059, Y73A) (Q15059 2-726 Y73A limits assumed): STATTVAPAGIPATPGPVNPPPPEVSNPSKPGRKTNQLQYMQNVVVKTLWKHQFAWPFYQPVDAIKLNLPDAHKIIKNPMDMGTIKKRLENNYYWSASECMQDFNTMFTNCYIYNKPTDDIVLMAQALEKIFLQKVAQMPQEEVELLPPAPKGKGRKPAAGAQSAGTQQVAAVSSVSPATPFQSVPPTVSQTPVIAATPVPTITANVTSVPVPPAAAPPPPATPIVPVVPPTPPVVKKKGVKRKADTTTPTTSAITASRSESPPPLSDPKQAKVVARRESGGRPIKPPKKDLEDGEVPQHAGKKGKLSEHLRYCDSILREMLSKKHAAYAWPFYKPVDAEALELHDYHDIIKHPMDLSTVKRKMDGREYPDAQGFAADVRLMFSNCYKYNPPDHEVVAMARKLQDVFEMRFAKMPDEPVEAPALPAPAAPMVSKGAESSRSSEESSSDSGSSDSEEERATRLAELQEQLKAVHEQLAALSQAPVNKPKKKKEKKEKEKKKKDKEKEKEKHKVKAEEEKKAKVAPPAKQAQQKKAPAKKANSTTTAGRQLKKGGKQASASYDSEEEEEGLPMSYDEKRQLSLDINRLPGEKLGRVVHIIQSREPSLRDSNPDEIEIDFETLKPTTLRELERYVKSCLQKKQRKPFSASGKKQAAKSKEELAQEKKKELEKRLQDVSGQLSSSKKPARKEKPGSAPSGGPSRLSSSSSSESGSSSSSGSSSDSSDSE
# Sequence of Bromodomain-containing protein 3 (Homo sapiens, UniProt Q15059, Y348A) (Q15059 2-726 Y348A limits assumed): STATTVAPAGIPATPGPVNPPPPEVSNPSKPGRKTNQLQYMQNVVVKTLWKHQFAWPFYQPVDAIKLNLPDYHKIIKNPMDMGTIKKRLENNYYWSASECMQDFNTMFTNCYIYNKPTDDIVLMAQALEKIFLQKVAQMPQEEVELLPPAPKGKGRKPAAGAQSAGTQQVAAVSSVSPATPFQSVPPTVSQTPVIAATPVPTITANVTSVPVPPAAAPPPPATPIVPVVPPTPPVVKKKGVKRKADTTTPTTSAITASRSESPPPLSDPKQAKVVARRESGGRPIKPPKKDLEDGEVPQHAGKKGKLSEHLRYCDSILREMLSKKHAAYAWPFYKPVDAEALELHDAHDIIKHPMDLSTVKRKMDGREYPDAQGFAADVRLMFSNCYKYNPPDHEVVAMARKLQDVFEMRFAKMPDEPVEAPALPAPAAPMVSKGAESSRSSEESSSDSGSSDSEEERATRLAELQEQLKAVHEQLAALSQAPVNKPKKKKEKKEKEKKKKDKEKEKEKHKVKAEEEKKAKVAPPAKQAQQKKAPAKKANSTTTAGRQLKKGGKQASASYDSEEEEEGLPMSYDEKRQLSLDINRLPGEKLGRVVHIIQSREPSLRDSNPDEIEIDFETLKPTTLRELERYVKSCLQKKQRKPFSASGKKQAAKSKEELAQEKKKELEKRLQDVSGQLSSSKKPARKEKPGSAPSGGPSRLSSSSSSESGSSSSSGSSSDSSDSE
# Sequence of Bromodomain-containing protein 2 (Homo sapiens, UniProt P25440, Y113A) (P25440 whole entry Y113A, the tested form may be a part): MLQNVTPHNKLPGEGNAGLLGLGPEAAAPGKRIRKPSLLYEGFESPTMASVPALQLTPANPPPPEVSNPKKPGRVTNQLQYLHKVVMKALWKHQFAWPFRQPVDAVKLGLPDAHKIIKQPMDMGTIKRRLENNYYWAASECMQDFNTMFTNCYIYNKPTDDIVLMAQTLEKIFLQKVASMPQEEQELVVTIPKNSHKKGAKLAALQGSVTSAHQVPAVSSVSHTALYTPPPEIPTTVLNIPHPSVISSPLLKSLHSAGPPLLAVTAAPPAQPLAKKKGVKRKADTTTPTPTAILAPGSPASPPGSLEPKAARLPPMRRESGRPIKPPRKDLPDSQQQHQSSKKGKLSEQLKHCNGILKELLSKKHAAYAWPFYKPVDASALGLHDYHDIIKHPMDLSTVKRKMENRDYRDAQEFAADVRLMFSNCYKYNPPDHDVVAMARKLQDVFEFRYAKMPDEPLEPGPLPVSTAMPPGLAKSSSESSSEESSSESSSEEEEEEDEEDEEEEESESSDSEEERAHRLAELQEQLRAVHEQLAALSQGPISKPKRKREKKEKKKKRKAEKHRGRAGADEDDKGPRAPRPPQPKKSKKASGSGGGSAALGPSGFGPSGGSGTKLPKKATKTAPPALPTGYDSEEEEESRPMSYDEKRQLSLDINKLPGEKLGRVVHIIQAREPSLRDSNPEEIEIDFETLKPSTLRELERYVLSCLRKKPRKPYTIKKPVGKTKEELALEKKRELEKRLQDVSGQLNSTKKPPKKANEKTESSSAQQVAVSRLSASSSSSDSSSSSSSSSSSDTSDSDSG
# T2 sequence (Q15059 whole entry): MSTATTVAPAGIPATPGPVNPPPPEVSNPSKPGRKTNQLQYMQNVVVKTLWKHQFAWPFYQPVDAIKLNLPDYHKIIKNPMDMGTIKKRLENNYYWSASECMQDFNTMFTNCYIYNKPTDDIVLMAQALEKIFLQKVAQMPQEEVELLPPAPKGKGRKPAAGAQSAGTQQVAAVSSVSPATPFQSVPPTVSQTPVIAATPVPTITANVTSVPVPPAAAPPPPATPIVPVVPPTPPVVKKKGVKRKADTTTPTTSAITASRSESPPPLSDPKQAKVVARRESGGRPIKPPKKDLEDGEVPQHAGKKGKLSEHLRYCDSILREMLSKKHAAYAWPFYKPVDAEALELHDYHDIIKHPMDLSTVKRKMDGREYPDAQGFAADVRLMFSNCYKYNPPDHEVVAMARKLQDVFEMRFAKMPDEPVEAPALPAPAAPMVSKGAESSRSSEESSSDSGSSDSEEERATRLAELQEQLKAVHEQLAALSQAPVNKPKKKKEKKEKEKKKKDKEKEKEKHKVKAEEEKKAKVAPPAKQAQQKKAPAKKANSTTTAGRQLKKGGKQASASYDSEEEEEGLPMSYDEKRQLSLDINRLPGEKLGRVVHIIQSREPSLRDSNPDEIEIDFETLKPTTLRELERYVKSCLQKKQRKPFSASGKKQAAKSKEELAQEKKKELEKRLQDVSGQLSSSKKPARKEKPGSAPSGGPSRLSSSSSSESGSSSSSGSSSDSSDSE
# Sequence of Bromodomain-containing protein 2 (Homo sapiens, UniProt P25440, Y386A) (P25440 whole entry Y386A, the tested form may be a part): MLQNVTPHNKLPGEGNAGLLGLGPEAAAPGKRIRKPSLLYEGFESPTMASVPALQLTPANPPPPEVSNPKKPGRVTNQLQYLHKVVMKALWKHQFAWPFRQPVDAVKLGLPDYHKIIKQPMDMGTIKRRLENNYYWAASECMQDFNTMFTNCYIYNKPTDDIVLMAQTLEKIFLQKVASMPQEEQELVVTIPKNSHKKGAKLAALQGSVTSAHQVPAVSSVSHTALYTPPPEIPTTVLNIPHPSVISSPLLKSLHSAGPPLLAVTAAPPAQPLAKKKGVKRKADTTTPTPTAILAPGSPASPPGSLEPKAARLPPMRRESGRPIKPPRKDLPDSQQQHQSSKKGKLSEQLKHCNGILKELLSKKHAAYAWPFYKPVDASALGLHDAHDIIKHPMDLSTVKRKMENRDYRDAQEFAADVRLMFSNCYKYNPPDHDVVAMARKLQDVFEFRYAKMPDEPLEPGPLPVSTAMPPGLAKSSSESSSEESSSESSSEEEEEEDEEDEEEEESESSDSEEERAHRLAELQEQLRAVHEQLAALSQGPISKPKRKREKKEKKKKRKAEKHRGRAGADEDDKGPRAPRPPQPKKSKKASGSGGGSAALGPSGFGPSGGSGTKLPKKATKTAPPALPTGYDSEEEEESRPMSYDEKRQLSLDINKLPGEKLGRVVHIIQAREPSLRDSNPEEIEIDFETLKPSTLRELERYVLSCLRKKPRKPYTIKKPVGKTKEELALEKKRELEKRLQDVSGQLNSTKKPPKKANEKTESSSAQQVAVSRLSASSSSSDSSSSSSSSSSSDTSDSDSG
# T1 sequence (P25440 whole entry): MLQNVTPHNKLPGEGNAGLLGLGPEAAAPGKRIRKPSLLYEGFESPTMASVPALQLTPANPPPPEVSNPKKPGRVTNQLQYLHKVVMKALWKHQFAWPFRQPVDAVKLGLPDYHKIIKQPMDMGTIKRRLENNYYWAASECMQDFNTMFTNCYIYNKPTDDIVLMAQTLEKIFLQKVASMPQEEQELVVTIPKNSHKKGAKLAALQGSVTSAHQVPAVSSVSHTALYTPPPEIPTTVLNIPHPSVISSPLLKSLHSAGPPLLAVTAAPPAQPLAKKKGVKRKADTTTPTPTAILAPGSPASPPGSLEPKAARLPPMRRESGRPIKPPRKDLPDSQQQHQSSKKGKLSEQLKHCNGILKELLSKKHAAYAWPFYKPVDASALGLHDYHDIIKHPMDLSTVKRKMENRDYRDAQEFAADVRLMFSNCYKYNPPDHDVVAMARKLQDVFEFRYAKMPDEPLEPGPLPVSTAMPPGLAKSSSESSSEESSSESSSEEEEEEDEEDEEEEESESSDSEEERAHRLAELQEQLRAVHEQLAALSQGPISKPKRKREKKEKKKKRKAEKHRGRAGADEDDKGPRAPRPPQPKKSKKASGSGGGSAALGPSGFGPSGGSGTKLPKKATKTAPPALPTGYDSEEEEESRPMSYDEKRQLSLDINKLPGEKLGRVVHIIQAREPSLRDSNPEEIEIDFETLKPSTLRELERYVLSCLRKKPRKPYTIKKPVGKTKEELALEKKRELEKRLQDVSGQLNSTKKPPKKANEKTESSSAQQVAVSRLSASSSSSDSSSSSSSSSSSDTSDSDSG
Compound,IC50 [1] [nM],IC50 [2] [nM],further results
COc1ccc2c(c1)C(c1ccc(Cl)cc1)=N[C@@H](NC(=O)OCc1ccccc1)c1nnc(C)n1-2,–,–,IC50 (Blood [3]): 200 nM; IC50 (PBMC [4]): 316 nM; IC50 (PBMC [5]): 50.1 nM; IC50 (MV4-11): 200 nM; IC50 (Blood [6]): 1580 nM
Cc1noc(C)c1-c1cc2ncc3c(c2cc1OCCCO)n(C(C)c1ccccn1)c(=O)n3C (stereo unspecified),6310,501,–
CC(=O)NCCCCn1c2c(c3ccccc31)C(=O)NCC2,–,–,Kd [7]: > 300000 nM; Kd [8]: > 300000 nM; Kd [9]: 3300 to 8600 nM; Kd [10]: 3300 to 8600 nM
CC(=O)NCCCOc1cc2c(cc1-c1c(C)noc1C)ncc1c2n(C(C)c2ccccn2)c(=O)n1C (stereo unspecified),3160,794,–
COc1cc2c(cc1-c1c(C)noc1C)ncc1c2n([C@H](C)c2ccccn2)c(=O)n1C,501,50.1,–
Cc1noc(C)c1-c1cc2ncc3c(c2cc1O[C@@H]1CCNC1)n([C@H](C)c1ccccn1)c(=O)n3C,50100,1260,–
Cc1noc(C)c1-c1cc2ncc3c(c2cc1OCCN)n(C(C)c1ccccn1)c(=O)n3C (stereo unspecified),31600,1260,–
Cc1noc(C)c1-c1cc2ncc3c(c2cc1O[C@H]1C[C@H](N)C1)n(C(C)c1ccccn1)c(=O)n3C (stereo partly specified),3160,79.4,–
Cc1noc(C)c1-c1cc2ncc3c(c2cc1OC[C@H]1CCNC1)n(C(C)c1ccccn1)c(=O)n3C (mixture of isomers),25100,501,–
COc1cc2c(cc1-c1c(C)noc1C)ncc1[nH]c(=O)n([C@H](C)c3ccccn3)c12,–,–,IC50 (Blood [3]): 200 nM; IC50 [11]: 126 nM; IC50 (PBMC [4]): 126 nM; IC50 (PBMC [5]): 39.8 nM; IC50 [12]: 31.6 nM; IC50 (MV4-11): 100 nM; IC50 (Blood [6]): 1000 nM; IC50 [13]: 79.4 nM; IC50 [14]: 1580 nM
COCc1nc2cnc3cc(-c4c(C)noc4C)c(OC)cc3c2n1[C@H](C)c1ccccc1,39.8,10,IC50 [11]: 25.1 nM; IC50 [15]: 39.8 nM; IC50 [16]: 12.6 nM; Selectivity Index (Homo sapiens [17]): 1.6; IC50 [12]: 10 nM; Selectivity Index (Homo sapiens [18]): 3.2; Selectivity Index (Homo sapiens [19]): 13; IC50 [13]: 15.8 nM; IC50 [14]: 316 nM
Cc1noc(C)c1-c1cc2ncc3c(c2cc1OCCCN(C)C)n([C@H](C)c1ccccn1)c(=O)n3C,> 50100,1000,–
Cc1noc(C)c1-c1cc2ncc3c(c2cc1O[C@H]1C[C@@H](N)C1)n(C(C)c1ccccn1)c(=O)n3C (stereo partly specified),10000,251,–
Cc1noc(C)c1-c1cc2ncc3c(c2cc1OCC(=O)O)n([C@H](C)c1ccccn1)c(=O)n3C,12600,2000,–
COCc1nc2cnc3cc(-c4c(C)noc4C)c(OC[C@H]4CCNC4)cc3c2n1[C@H](C)c1ccccc1 [GSK778],–,–,Tmax [20]: 15 to 30 min; half-life [21]: 492 min; IC50 [15]: 3160 nM; IC50 [16]: 79.4 nM; AUC(0-inf) [22]: 3.34 µM·h; IC50 (MV4-11): 100 nM; Cmax [23]: 2400 nM; fraction unbound at 4 h [24]: 0.08; IC50 (Blood [6]): 251 nM; half-life [25]: 54 min; IC50 [13]: 1000 nM
Cc1noc(C)c1-c1cc2ncc3c(c2cc1CC(=O)O)n(C(C)c1ccccn1)c(=O)n3C (stereo unspecified),> 50100,> 50100,–
CNCCCOc1cc2c(cc1-c1c(C)noc1C)ncc1c2n(C(C)c2ccccn2)c(=O)n1C (stereo unspecified),25100,1000,–

# Further lines, with some results ahead:
IC50 [1] [nM],IC50 [2] [nM],Compound,further results
39800,794,Cc1noc(C)c1-c1cc2ncc3c(c2cc1OCC1CCNCC1)n(C(C)c1ccccn1)c(=O)n3C (stereo unspecified),–
> 50100,6310,Cc1noc(C)c1-c1cc2ncc3c(c2cc1O[C@H]1CCNC1)n(C(C)c1ccccn1)c(=O)n3C (mixture of isomers),–
15800,631,Cc1noc(C)c1-c1cc2ncc3c(c2cc1OCCCN)n(C(C)c1ccccn1)c(=O)n3C (stereo unspecified),–
> 50100,12600,Cc1noc(C)c1-c1cc2ncc3c(c2cc1C(=O)O)n(C(C)c1ccccn1)c(=O)n3C (stereo unspecified),–
> 50100,2000,Cc1noc(C)c1-c1cc2ncc3c(c2cc1OCCN(C)C)n([C@H](C)c1ccccn1)c(=O)n3C,–
31600,794,Cc1noc(C)c1-c1cc2ncc3c(c2cc1OC[C@@H]1CCNC1)n(C(C)c1ccccn1)c(=O)n3C (mixture of isomers),–
